System: HEK-293T
Experiment: Multiplex assay against HEK293T
Assay type: toxicity, cell-based
Details: human
How it was run: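 On a CQ1 microscope at 37°C and 5% CO2, live cells were imaged after compound addition. They had been stained at seeding with Hoechst33342, BioTracker Green Microtubule Cytoskeleton Dye, MitoTracker Red and Annexin V Alexa Fluor 680. CellPathfinder machine-learning gating assigned cells to Hoechst high-intensity objects or normal cells, normal cells to healthy, pyknosed or fragmented nuclei, and pyknosed cells to mitotic or apoptotic. Tubulin, mitochondrial-mass and membrane-permeability phenotypes are per cents of healthy-nucleus cells.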

[1] = 12 h, 1 µM, compound concentration 1 uM, replicate 1
[2] = 12 h, 1 µM, compound concentration 1 uM, replicate 2
[3] = 12 h, 10 µM, compound concentration 10 uM, replicate 1
[4] = 12 h, 10 µM, compound concentration 10 uM, replicate 2
[5] = 24 h, 1 µM, compound concentration 1 uM, replicate 1
[6] = 24 h, 1 µM, compound concentration 1 uM, replicate 2
[7] = 24 h, 10 µM, compound concentration 10 uM, replicate 1
[8] = 24 h, 10 µM, compound concentration 10 uM, replicate 2
[9] = 48 h, 1 µM, compound concentration 1 uM, replicate 1
[10] = 48 h, 1 µM, compound concentration 1 uM, replicate 2
[11] = 48 h, 10 µM, compound concentration 10 uM, replicate 1
[12] = 48 h, 10 µM, compound concentration 10 uM, replicate 2

CC(C)(C)c1ccc(S(=O)(=O)Nc2ccc(Cl)cc2C(=O)c2cc[n+]([O-])cc2)cc1 [VERCIRNON]
Population Apoptotic (%) [1]: 32% | Population Fragmented Nuclei (%) [1]: 10% | Population Healthy Nuclei (%) [1]: 77% | Population Hoechst High Intensity Objects (%) [1]: 7% | Population Membrane Permeable-Phenotype (%) [1]: 0% | Population Mitochondria Different-Phenotype (%) [1]: 33% | Population Mitotic Cells (%) [1]: 68% | Population Normal (%) [1]: 92% | Population Pyknosed Nuclei (%) [1]: 12% | Population Tubulin-Different-Phenotype (%) [1]: 21% | Total Cell Count [1]: 428 | Population Apoptotic (%) [2]: 52% | Population Fragmented Nuclei (%) [2]: 5% | Population Healthy Nuclei (%) [2]: 84% | Population Mitochondria Different-Phenotype (%) [2]: 51% | Population Mitotic Cells (%) [2]: 47% | Population Pyknosed Nuclei (%) [2]: 10% | Population Tubulin-Different-Phenotype (%) [2]: 22% | Total Cell Count [2]: 424 | Population Apoptotic (%) [3]: 30% | Population Fragmented Nuclei (%) [3]: 6% | Population Healthy Nuclei (%) [3]: 83% | Population Hoechst High Intensity Objects (%) [3]: 6% | Population Membrane Permeable-Phenotype (%) [3]: 0% | Population Mitochondria Different-Phenotype (%) [3]: 35% | Population Mitotic Cells (%) [3]: 69% | Population Normal (%) [3]: 93% | Population Pyknosed Nuclei (%) [3]: 10% | Population Tubulin-Different-Phenotype (%) [3]: 37% | Total Cell Count [3]: 451 | Population Apoptotic (%) [4]: 39% | Population Fragmented Nuclei (%) [4]: 4% | Population Healthy Nuclei (%) [4]: 82% | Population Hoechst High Intensity Objects (%) [4]: 5% | Population Membrane Permeable-Phenotype (%) [4]: 1% | Population Mitochondria Different-Phenotype (%) [4]: 51% | Population Mitotic Cells (%) [4]: 60% | Population Normal (%) [4]: 94% | Population Pyknosed Nuclei (%) [4]: 13% | Population Tubulin-Different-Phenotype (%) [4]: 27% | Total Cell Count [4]: 344 | Population Apoptotic (%) [5]: 41% | Population Fragmented Nuclei (%) [5]: 8% | Population Healthy Nuclei (%) [5]: 81% | Population Hoechst High Intensity Objects (%) [5]: 6% | Population Membrane Permeable-Phenotype (%) [5]: 0% | Population Mitochondria Different-Phenotype (%) [5]: 21% | Population Mitotic Cells (%) [5]: 58% | Population Normal (%) [5]: 93% | Population Pyknosed Nuclei (%) [5]: 9% | Population Tubulin-Different-Phenotype (%) [5]: 15% | Total Cell Count [5]: 522 | Population Apoptotic (%) [6]: 28% | Population Hoechst High Intensity Objects (%) [6]: 5% | Population Mitochondria Different-Phenotype (%) [6]: 32% | Population Mitotic Cells (%) [6]: 71% | Population Normal (%) [6]: 94% | Population Tubulin-Different-Phenotype (%) [6]: 16% | Total Cell Count [6]: 521 | Population Apoptotic (%) [7]: 22% | Population Fragmented Nuclei (%) [7]: 10% | Population Healthy Nuclei (%) [7]: 77% | Population Hoechst High Intensity Objects (%) [7]: 3% | Population Membrane Permeable-Phenotype (%) [7]: 1% | Population Mitochondria Different-Phenotype (%) [7]: 15% | Population Mitotic Cells (%) [7]: 77% | Population Normal (%) [7]: 96% | Population Pyknosed Nuclei (%) [7]: 12% | Population Tubulin-Different-Phenotype (%) [7]: 20% | Total Cell Count [7]: 594 | Population Apoptotic (%) [8]: 28% | Population Fragmented Nuclei (%) [8]: 7% | Population Healthy Nuclei (%) [8]: 82% | Population Hoechst High Intensity Objects (%) [8]: 5% | Population Membrane Permeable-Phenotype (%) [8]: 0% | Population Mitochondria Different-Phenotype (%) [8]: 31% | Population Mitotic Cells (%) [8]: 71% | Population Normal (%) [8]: 94% | Population Pyknosed Nuclei (%) [8]: 9% | Population Tubulin-Different-Phenotype (%) [8]: 23% | Total Cell Count [8]: 437 | Population Apoptotic (%) [9]: 28% | Population Fragmented Nuclei (%) [9]: 16% | Population Healthy Nuclei (%) [9]: 76% | Population Hoechst High Intensity Objects (%) [9]: 2% | Population Membrane Permeable-Phenotype (%) [9]: 0% | Population Mitochondria Different-Phenotype (%) [9]: 16% | Population Mitotic Cells (%) [9]: 71% | Population Normal (%) [9]: 97% | Population Pyknosed Nuclei (%) [9]: 7% | Population Tubulin-Different-Phenotype (%) [9]: 13% | Total Cell Count [9]: 834 | Population Apoptotic (%) [10]: 32% | Population Fragmented Nuclei (%) [10]: 14% | Population Healthy Nuclei (%) [10]: 81% | Population Membrane Permeable-Phenotype (%) [10]: 2% | Population Mitochondria Different-Phenotype (%) [10]: 14% | Population Mitotic Cells (%) [10]: 67% | Population Pyknosed Nuclei (%) [10]: 4% | Population Tubulin-Different-Phenotype (%) [10]: 12% | Total Cell Count [10]: 877 | Population Apoptotic (%) [11]: 21% | Population Fragmented Nuclei (%) [11]: 13% | Population Healthy Nuclei (%) [11]: 81% | Population Hoechst High Intensity Objects (%) [11]: 3% | Population Membrane Permeable-Phenotype (%) [11]: 2% | Population Mitochondria Different-Phenotype (%) [11]: 12% | Population Mitotic Cells (%) [11]: 78% | Population Normal (%) [11]: 96% | Population Pyknosed Nuclei (%) [11]: 5% | Population Tubulin-Different-Phenotype (%) [11]: 14% | Total Cell Count [11]: 929 | Population Apoptotic (%) [12]: 25% | Population Fragmented Nuclei (%) [12]: 12% | Population Healthy Nuclei (%) [12]: 80% | Population Hoechst High Intensity Objects (%) [12]: 2% | Population Membrane Permeable-Phenotype (%) [12]: 1% | Population Mitochondria Different-Phenotype (%) [12]: 18% | Population Mitotic Cells (%) [12]: 75% | Population Normal (%) [12]: 97% | Population Pyknosed Nuclei (%) [12]: 7% | Population Tubulin-Different-Phenotype (%) [12]: 15% | Total Cell Count [12]: 586
